Experimental findings from ChEMBL document CHEMBL5661979, “Pharmacological inhibition of BMK1 suppresses tumor growth through promyelocytic leukemia protein” (Cancer Cell, 2010) are described below.

Series [1] addresses Serine/threonine-protein kinase 3/4 (Homo sapiens, UniProt Q13043+Q13188). The experiment in a line: Inhibition of MST1/2 in human HeLa cells lysate pre incubated for 15 mins followed by ATP acyl phosphate probe addition and measured after 10 mins by LC-MS/MS analysis. The series is classed as subcellular.
The target in series [2] is Tyrosine-protein kinase JAK1 (Homo sapiens, UniProt P23458). The series is described as follows: Inhibition of JAK1 domain 2 in human HeLa cells lysate at 10 uM pre incubated for 15 mins followed by ATP acyl phosphate probe addition and measured after 10 mins by LC-MS/MS analysis relative to control. Particulars: time 25.0 min. The series is classed as subcellular.
Sequence of Tyrosine-protein kinase JAK1 (P23458 whole entry, the tested form may be a part, canonical isoform): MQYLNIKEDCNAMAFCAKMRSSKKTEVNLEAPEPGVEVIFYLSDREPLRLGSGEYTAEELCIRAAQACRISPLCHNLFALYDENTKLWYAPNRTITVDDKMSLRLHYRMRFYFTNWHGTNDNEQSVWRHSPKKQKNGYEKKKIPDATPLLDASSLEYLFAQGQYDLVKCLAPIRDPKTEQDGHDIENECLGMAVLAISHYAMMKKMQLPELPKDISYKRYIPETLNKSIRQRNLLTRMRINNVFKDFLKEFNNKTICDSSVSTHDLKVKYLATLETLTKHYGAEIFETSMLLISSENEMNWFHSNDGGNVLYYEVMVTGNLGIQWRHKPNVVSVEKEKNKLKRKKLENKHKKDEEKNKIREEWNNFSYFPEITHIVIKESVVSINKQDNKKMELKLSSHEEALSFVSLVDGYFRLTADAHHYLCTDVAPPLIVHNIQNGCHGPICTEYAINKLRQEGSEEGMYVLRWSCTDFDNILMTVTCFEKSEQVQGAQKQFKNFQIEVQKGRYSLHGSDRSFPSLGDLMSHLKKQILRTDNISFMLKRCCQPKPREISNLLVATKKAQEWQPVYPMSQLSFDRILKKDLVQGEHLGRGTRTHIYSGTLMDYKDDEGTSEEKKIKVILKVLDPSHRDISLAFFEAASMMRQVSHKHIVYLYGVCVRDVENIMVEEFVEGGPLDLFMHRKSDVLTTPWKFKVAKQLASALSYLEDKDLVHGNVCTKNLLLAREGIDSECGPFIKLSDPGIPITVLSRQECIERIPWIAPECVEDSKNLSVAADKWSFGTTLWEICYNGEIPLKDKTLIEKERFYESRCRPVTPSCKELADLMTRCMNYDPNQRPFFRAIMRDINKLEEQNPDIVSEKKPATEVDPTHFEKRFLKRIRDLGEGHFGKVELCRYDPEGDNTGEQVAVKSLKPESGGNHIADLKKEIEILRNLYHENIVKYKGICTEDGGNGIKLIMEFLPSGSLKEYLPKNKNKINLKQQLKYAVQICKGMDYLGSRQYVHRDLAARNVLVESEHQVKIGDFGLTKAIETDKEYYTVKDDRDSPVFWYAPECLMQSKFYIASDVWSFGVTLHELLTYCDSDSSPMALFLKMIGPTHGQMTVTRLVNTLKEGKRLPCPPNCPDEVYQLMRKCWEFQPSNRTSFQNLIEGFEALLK
In series [3] the target is Glycogen synthase kinase-3 beta (Homo sapiens, UniProt P49841). The series is described as follows: Inhibition of GSK3B isoform 2 in human HeLa cells lysate at 10 uM pre incubated for 15 mins followed by ATP acyl phosphate probe addition and measured after 10 mins by LC-MS/MS analysis relative to control. Particulars: time 25.0 min. The series is classed as subcellular.
Sequence of Glycogen synthase kinase-3 beta (P49841 whole entry, looked up, canonical isoform): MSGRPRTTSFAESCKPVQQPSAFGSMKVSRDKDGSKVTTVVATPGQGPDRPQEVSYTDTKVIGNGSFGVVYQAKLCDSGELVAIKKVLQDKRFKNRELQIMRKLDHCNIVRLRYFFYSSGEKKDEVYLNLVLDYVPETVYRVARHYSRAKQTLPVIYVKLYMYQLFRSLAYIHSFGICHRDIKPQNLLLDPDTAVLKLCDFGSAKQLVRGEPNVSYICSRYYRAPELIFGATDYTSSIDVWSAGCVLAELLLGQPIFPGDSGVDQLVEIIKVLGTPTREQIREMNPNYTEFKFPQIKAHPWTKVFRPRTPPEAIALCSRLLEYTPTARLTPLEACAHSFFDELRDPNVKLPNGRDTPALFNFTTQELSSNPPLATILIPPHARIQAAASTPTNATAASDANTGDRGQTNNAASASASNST

Series [4] concerns the target T1, Serine/threonine-protein kinase Sgk3 (Homo sapiens, UniProt Q96BR1).
T1 sequence (Q96BR1 whole entry): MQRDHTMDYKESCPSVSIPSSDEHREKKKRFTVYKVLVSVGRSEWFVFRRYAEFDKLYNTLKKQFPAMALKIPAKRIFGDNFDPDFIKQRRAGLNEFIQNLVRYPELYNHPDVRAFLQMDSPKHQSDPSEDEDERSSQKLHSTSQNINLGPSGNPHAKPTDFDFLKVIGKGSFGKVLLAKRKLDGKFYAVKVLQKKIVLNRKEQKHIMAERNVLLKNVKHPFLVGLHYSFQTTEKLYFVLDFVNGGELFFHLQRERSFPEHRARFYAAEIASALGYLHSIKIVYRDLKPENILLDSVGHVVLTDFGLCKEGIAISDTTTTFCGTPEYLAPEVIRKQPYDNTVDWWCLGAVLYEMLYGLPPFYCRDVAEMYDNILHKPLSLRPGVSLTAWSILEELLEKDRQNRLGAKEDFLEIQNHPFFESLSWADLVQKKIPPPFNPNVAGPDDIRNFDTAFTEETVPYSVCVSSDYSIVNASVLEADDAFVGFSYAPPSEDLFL
The series is described as follows: Inhibition of SGK3 K2 site in human HeLa cells lysate pre incubated for 15 mins followed by ATP acyl phosphate probe addition and measured after 10 mins by LC-MS/MS analysis. The format is subcellular.

In series [5] the target is Mitogen-activated protein kinase kinase kinase 8 (Homo sapiens, UniProt P41279). The series is described as follows: Inhibition of COT in human HeLa cells lysate pre incubated for 15 mins followed by ADP acyl phosphate probe addition and measured after 10 mins by LC-MS/MS analysis. The format is subcellular.
Sequence of Mitogen-activated protein kinase kinase kinase 8 (P41279 whole entry): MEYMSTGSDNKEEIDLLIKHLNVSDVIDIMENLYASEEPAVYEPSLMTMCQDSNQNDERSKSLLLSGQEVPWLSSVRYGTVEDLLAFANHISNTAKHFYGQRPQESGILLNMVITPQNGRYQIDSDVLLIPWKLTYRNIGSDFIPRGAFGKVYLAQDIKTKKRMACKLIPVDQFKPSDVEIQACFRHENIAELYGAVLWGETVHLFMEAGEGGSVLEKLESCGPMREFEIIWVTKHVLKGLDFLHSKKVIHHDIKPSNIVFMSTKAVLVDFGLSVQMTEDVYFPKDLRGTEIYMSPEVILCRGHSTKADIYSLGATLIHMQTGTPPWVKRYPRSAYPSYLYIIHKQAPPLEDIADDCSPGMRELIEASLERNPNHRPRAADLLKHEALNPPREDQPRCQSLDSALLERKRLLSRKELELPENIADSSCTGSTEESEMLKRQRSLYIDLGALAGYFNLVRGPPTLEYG
Series [6] addresses T2, Phosphatidylinositol 5-phosphate 4-kinase type-2 gamma (Homo sapiens) (UniProt Q8TBX8).
T2 sequence (whole entry): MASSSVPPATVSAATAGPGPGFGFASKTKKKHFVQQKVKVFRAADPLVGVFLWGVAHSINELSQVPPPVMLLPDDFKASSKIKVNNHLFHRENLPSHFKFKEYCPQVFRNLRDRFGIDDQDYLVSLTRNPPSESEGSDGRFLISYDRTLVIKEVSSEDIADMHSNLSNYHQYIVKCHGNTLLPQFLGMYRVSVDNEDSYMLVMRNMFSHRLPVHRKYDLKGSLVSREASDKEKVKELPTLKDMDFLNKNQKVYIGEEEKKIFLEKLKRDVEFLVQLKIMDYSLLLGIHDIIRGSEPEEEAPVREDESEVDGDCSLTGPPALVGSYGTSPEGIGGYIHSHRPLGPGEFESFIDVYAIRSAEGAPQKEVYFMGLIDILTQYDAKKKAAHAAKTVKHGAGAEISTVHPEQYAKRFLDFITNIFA
The experiment in a line: Inhibition of PIP5K2C LIP2 site in human HeLa cells lysate at 2 uM pre incubated for 15 mins followed by ATP acyl phosphate probe addition and measured after 10 mins by LC-MS/MS analysis relative to control. Particulars: time 25.0 min. The series is classed as subcellular.

Series [7] deals with T3, Mixed lineage kinase domain-like protein (Homo sapiens) (UniProt Q8NB16).
T3 sequence (whole entry): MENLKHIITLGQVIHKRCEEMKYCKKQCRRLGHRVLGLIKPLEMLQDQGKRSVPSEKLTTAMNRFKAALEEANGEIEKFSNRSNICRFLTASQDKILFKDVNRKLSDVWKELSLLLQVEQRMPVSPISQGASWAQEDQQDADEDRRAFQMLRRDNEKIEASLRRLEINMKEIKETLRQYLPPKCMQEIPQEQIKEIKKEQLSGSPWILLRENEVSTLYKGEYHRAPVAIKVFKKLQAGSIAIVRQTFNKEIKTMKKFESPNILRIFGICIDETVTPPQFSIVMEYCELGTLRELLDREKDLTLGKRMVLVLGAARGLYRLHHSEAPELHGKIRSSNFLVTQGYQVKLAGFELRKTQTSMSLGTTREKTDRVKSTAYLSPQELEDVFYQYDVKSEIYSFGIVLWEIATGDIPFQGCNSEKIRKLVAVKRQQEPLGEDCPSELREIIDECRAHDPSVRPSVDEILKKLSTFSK
The experiment in a line: Inhibition of MLKL in human HeLa cells lysate at 2 uM pre incubated for 15 mins followed by ADP acyl phosphate probe addition and measured after 10 mins by LC-MS/MS analysis relative to control. The series is classed as subcellular. Particulars: time 25.0 min.

Series [8] addresses Cyclin-dependent kinase 11B (Homo sapiens, UniProt P21127). The experiment in a line: Inhibition of PITSLRE in human HeLa cells lysate at 50 uM pre incubated for 15 mins followed by ATP acyl phosphate probe addition and measured after 10 mins by LC-MS/MS analysis relative to control. The series is classed as subcellular. Particulars: time 25.0 min.
Series [9] has as its target Mitogen-activated protein kinase 14 (Homo sapiens, UniProt Q16539). The experiment in a line: Inhibition of P38alpha interaction site in human HeLa cells lysate at 50 uM pre incubated for 15 mins followed by ATP acyl phosphate probe addition and measured after 10 mins by LC-MS/MS analysis relative to control. The format is subcellular. Particulars: time 25.0 min.
Series [10] in a line: Half life in Sprague-Dawley rat at 1 mg/kg, iv measured up to 8 hrs by LC-MS/MS analysis. The series is classed as ADME, organism-based. The following applies: in vivo.
Series [11] can be described thus: Inhibition of SRC/FYN/YES in human HeLa cells lysate at 50 uM pre incubated for 15 mins followed by ATP acyl phosphate probe addition and measured after 10 mins by LC-MS/MS analysis relative to control. Particulars: 25 min, condition cancer.
Series [12] addresses Cyclin-dependent kinase 2 (Homo sapiens, UniProt P24941). The experiment in a line: Inhibition of CDK2 in human HeLa cells lysate at 10 uM pre incubated for 15 mins followed by ATP acyl phosphate probe addition and measured after 10 mins by LC-MS/MS analysis relative to control. The format is subcellular. Particulars: time 25.0 min. The gist of the method:
(§1)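 KiNativ profiling in HeLa lysate (5 mg/mL total protein). Lysate incubated 15 min with inhibitor at 50, 10, 2, 0.8 or 0 μM. ATP or ADP acylphosphate probe then added (5 μM final) and reacted 10 min. Reaction stopped with urea and analysed by targeted MS, using up to four fragment ions per kinase peptide-probe conjugate. % inhibition taken against untreated lysate. Run in duplicate.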

A short description of series [13]: Inhibition of SRC/FYN/YES in human HeLa cells lysate at 10 uM pre incubated for 15 mins followed by ATP acyl phosphate probe addition and measured after 10 mins by LC-MS/MS analysis relative to control. The following applies: 25 min, condition cancer.
Series [14] deals with Cyclin-dependent kinase 10 (Homo sapiens, UniProt Q15131). The series is described as follows: Inhibition of CDK10 in human HeLa cells lysate at 50 uM pre incubated for 15 mins followed by ATP acyl phosphate probe addition and measured after 10 mins by LC-MS/MS analysis relative to control. The series is classed as subcellular. Particulars: time 25.0 min. The gist of the method:
as §1

A word on the IC50: it is the concentration needed to halve the response being measured. Lower therefore signals greater potency in that assay. One may read the inhibition as the drop in the measured response relative to a control, in per cent. As usually defined, the half-life is the time in which the quantity being followed falls by half.

Sequence of Cyclin-dependent kinase 11B (P21127 whole entry): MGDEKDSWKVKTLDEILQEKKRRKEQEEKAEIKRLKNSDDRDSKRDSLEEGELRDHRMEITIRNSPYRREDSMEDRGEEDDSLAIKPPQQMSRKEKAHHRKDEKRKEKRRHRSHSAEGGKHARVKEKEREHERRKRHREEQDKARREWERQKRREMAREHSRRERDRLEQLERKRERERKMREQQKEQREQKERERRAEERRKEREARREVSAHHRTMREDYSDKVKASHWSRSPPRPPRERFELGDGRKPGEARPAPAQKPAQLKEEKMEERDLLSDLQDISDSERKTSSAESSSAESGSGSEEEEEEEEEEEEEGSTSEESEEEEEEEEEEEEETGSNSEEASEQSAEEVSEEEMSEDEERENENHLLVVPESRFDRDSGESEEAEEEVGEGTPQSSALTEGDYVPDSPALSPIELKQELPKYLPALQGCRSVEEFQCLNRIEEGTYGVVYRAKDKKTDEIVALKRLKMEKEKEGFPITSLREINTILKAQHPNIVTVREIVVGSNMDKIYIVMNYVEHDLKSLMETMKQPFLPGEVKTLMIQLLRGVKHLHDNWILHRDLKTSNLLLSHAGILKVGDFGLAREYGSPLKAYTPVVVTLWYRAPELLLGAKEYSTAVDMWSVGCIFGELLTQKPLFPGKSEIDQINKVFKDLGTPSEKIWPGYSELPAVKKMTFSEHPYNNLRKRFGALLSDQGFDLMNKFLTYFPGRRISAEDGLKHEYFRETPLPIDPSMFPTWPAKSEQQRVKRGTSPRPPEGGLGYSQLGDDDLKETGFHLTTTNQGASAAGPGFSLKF
Sequence of Cyclin-dependent kinase 10 (Q15131 whole entry): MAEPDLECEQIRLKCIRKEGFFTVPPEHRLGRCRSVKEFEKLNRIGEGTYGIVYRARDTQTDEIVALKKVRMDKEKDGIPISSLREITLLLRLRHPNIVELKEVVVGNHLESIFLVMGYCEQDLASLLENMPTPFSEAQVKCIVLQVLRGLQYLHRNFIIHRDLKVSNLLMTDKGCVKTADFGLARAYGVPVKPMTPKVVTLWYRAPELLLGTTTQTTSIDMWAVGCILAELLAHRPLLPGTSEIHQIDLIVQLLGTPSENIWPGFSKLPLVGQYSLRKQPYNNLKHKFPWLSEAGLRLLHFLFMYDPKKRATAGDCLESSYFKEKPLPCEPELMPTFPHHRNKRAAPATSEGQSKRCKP
Sequence of Mitogen-activated protein kinase 14 (Q16539 whole entry): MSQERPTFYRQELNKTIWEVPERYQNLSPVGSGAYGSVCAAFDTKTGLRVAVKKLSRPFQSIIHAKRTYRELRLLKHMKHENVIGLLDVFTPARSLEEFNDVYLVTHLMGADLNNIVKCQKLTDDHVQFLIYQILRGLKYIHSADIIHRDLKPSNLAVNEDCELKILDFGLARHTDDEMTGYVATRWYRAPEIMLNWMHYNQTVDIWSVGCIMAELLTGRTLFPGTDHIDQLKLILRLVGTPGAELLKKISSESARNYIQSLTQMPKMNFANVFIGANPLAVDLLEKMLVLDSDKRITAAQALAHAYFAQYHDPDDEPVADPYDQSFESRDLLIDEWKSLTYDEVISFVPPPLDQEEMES

Consider `CCOc1cc(N2CCC(O)CC2)ccc1Nc1ncc2c(n1)N(C)c1ccccc1C(=O)N2C`, for which the IC50 in series [1], in series [4] and in [5] was more than 50 µM in each case. The inhibition in series [2] is -5.7%; in series [3], -7.8%; in series [6], 0.7%; in [7], 35.6%; in [8], -8.6%; in series [9], -2.5%. In addition, the inhibition is 6% in series [12] and -0.4% in series [14]. The half-life in [10] is 2 h. Moreover, the inhibition at 50 µM in series [11] was -27.1%. The inhibition at 10 µM in [13] is -68.3%.
